Consider 7 compounds from ChEMBL document CHEMBL4619781 (J Med Chem, 2020).

SMILES strings stand for the structures. Active and inactive are the calls of the source. The rule behind the calls is not given here.

One assay deals with SF-295. The assay is described as follows: Cytotoxicity against human SF295 cells assessed as reduction in cell viability measured after 72 hrs by CellTiter 96 aqueous one solution assay. Type of assay: functional, cell-based. The following applies: SF-295, 72 h. Summed up: (§1)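 Cells diluted to 5 × 10^4 cells/mL in RPMI 1640 or DMEM with 10% FBS, streptomycin and penicillin; plated and incubated 24 h at 37 °C, 5% CO2. Medium replaced, then serial dilutions added from DMSO at final 0–1000 nM for 72 h. Absorbance at 490 nm read after 30–60 min with reagent. Mean ± SD of three replicates; EC50 by curve fitting.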

In another assay the test system is SK-MEL-5. The assay is described as follows: Cytotoxicity against human SK-MEL-5 cells assessed as reduction in cell viability measured after 72 hrs by CellTiter 96 aqueous one solution assay. The class given is functional, cell-based. The following applies: SK-MEL-5, 72 h. The method in brief:
as §1

The test system of a further assay is MDA-MB-231. The assay is described as follows: Cytotoxicity against human MDA-MB-231 cells assessed as reduction in cell viability measured after 72 hrs by CellTiter 96 aqueous one solution assay. The class given is functional, cell-based. The note with it: MDA-MB-231, 72 h. Summed up: as §1
For a further assay, the system named is NCI-H226. The assay is described as follows: Cytotoxicity against human NCI-H226 cells assessed as reduction in cell viability measured after 72 hrs by CellTiter 96 aqueous one solution assay. Type of assay: functional, cell-based. The note with it: NCI-H226, 72 h. Summed up:
as §1

A further assay has as its system DNA. The assay is described as follows: Induction of Escherichia coli plasmid pUC19 DNA cleavage assessed as increase in relaxation of supercoiled plasmid DNA measured after 24 hrs by SYBR green staining based gel electrophoresis. The class given is nucleic-acid assay. The method in brief: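 Supercoiled pUC19 (25 nM plasmid, […]) in Dulbecco's PBS pH 7.4 with 5% DMSO and varying compound concentrations, with or without 1 mM reduced glutathione, 37 °C for 24 h, in triplicate. Run on 1% agarose gel in TAE at 100 V for 1 h. Supercoiled (form I) band intensity normalized to DMSO controls.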

In general, EC50 refers to the concentration at which the effect is half-maximal. For the compound `COC(=O)[C@H](O)[C@@](C)(O)[C@@]12O[C@]13c1cc(O)c4c(c1N[C@H]2C#C/C=C\C#C[C@H]3O)C(=O)c1c(ccc(OC)c1O)C4=O`, the EC50 in the assay with SF-295 is 4 nM; with SK-MEL-5, 2.8 nM; in the assay on MDA-MB-231, 5 nM; in the assay with NCI-H226 it was 32 nM. Further, in the assay with DNA, the result was Active.

On to `COC(=O)[C@H](O)[C@@](C)(O)[C@@]12O[C@]13c1cc(O)c4c(c1N[C@H]2C#C/C=C\C#C[C@H]3O)C(=O)c1cc(OC)ccc1C4=O`, for which the EC50 in the assay on SF-295 worked out at 21 nM; in the assay with SK-MEL-5, 19 nM; with MDA-MB-231 it was 14 nM; with NCI-H226, 68 nM. Moreover, in the assay with DNA, the result was Active.

With `COc1ccc2c(c1O)C(=O)c1c3c(cc(O)c1C2=O)[C@@]12O[C@@]1([C@@H](C)O)[C@H](C#C/C=C\C#C[C@H]2O)N3`, the EC50 was determined as 0.45 nM in the assay with SF-295, 0.74 nM in the assay with SK-MEL-5, 1.1 nM in the assay with MDA-MB-231 and 4.2 nM in the assay with NCI-H226. Besides, in the assay with DNA, the result was Active.

Consider `COC(=O)[C@H](O)[C@@](C)(O)[C@@]12O[C@]13c1cc(O)c4c(c1N[C@H]2C#C/C=C\C#C[C@H]3O)C(=O)c1c(ccc(OCC(C)=O)c1O)C4=O`, for which the EC50 was 1.1 nM with SF-295, 0.8 nM in the assay on SK-MEL-5, 0.9 nM in the assay on MDA-MB-231 and 3.7 nM in the assay on NCI-H226. For the same compound, the result with DNA was Active.

In the case of `COC(=O)[C@H](O)[C@@](C)(O)[C@@]12O[C@]13c1cc(O)c4c(c1N[C@H]2C#C/C=C\C#C[C@H]3O)C(=O)c1c(ccc(O)c1O)C4=O`, the EC50 worked out at 45 nM in the assay on SF-295, 32 nM in the assay on SK-MEL-5, 34 nM in the assay on MDA-MB-231 and 66 nM in the assay on NCI-H226. Also, the outcome in the assay on DNA was Active.

For `C#CCOc1ccc2c(c1O)C(=O)c1c3c(cc(O)c1C2=O)[C@@]12O[C@@]1([C@](C)(O)[C@@H](O)C(=O)OC)[C@H](C#C/C=C\C#C[C@H]2O)N3`, the EC50 in the assay with SF-295 was found to be 2.8 nM; with SK-MEL-5, 2.8 nM; in the assay on MDA-MB-231 it was 3.7 nM; in the assay on NCI-H226, 26 nM. Besides, the outcome in the assay on DNA was Active.

For `COC(=O)[C@H](O)[C@@](C)(O)[C@@]12O[C@]13c1cc(O)c4c(c1N[C@H]2C#C/C=C\C#C[C@H]3O)C(=O)c1cc(O)ccc1C4=O`, the EC50 with SF-295 was 51 nM; with SK-MEL-5 it was 36 nM; in the assay on MDA-MB-231, 37 nM; in the assay on NCI-H226 it was 75 nM. Besides, the outcome with DNA was Active.
